Data taken from ChEMBL document CHEMBL1156894, “Potent oxadiazole CGRP receptor antagonists for the potential treatment of migraine” (Bioorg Med Chem Lett, 2010).
≈ marks a conversion by molar mass, not a printed value.

Tests used:
[1] = target: T1, Calcitonin gene-related peptide type 1 receptor (Homo sapiens, UniProt O60894+Q16602); test: Antagonist activity at human recombinant CGRP receptor expressed in HEK293 cells assessed as inhibition of CGRP-stimulated increase of intracellular cAMP level in absence of human serum albumin; assay type: functional, cell-based
Procedure, shortened: (§1)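 HEK 293 cells expressing human recombinant CGRP receptor; antagonism of CGRP-stimulated rise in intracellular cAMP measured, run with or without HSA; functional pKi (fpKi) derived. Values are means of two experiments unless otherwise footnoted.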

[2] = Permeability across artificial membrane; assay type: ADME; details: PAMPA; read-out: permeability
Procedure, shortened: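 In vitro artificial membrane permeability assay (PAMPA).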

[3] = Aqueous solubility in fasted-state simulated intestinal fluid after 1 hr; assay type: physicochemical
Procedure, shortened: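 Compound amount dissolved in fasted-state simulated intestinal fluid, read at the 1 h time point.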

[4] = Blood clearance in rat; assay type: ADME, organism-based
[5] = target: T1, Calcitonin gene-related peptide type 1 receptor; test: Antagonist activity at human recombinant CGRP receptor expressed in HEK293 cells assessed as inhibition of CGRP-stimulated increase of intracellular cAMP level in presence of human serum albumin; assay type: functional, cell-based; procedure, shortened: as §1
[6] = Tmax in rat at 10 mg/kg, po in 5% N-Methyl-2-pyrrolidone, 80% Poly(ethylene glycol400 diluted to volume with 20% vitamin E TPGS in water; assay type: ADME, organism-based; parameters: dose 10 mg/kg, route oral; details: in vivo
Procedure, shortened: (§2)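 Rats given 10 mg/kg orally, formulated at 2 mg/mL in 5% NMP, 80% PEG400 made up to volume with 20% Vitamin E TPGS in water. Blood concentration-time profile followed over about 5 h per rat, giving Cmax, Tmax and dose-normalised AUC.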

[7] = Clearance in rat at 1 mg/kg, iv; assay type: ADME, organism-based; parameters: dose 1 mg/kg, route intravenous; details: in vivo
Procedure, shortened: (§3)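 Intravenous dose of 1 mg/kg in rat; clearance and half-life derived from the blood profile.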

[8] = Cmax in rat at 10 mg/kg, po in 5% N-Methyl-2-pyrrolidone, 80% Poly(ethylene glycol400 diluted to volume with 20% vitamin E TPGS in water; assay type: ADME, organism-based; parameters: dose 10 mg/kg, route oral; details: in vivo; procedure, shortened: as §2
Rattus norvegicus [9] = test: Liver blood flow in rat at 1 mg/kg, iv; assay type: ADME, organism-based; parameters: dose 1 mg/kg, route intravenous; details: in vivo
[10] = Half life in rat at 1 mg/kg, iv; assay type: ADME, organism-based; parameters: dose 1 mg/kg, route intravenous; details: in vivo; procedure, shortened: as §3
[11] = Bioavailability in rat at 10 mg/kg, po in 5% N-Methyl-2-pyrrolidone, 80% Poly(ethylene glycol400 diluted to volume with 20% vitamin E TPGS in water; assay type: ADME, organism-based; details: in vivo
Rattus norvegicus [12] = test: Dose normalized AUC in rat at 10 mg/kg, po in 5% N-Methyl-2-pyrrolidone, 80% Poly(ethylene glycol400 diluted to volume with 20% vitamin E TPGS in water; assay type: ADME, organism-based; parameters: dose 10 mg/kg, route oral; details: in vivo; procedure, shortened: as §2
Rattus norvegicus [13] = test: Dose normalized in rat at 10 mg/kg, po in 1% methylcellulose; assay type: ADME, organism-based; parameters: dose 10 mg/kg, route oral; details: in vivo
Procedure, shortened: (§4)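 Oral dosing to rats at 10 mg/kg as a 2 mg/mL suspension in 1% (w/v) aqueous methylcellulose. Blood concentrations followed over about 6 h, giving Cmax, Tmax and dose-normalised AUC.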

[14] = Cmax in rat at 10 mg/kg, po in 1% methylcellulose; assay type: ADME, organism-based; parameters: dose 10 mg/kg, route oral; details: in vivo; procedure, shortened: as §4
[15] = Bioavailability in rat at 10 mg/kg, po in 1% methylcellulose; assay type: ADME, organism-based; details: in vivo
[16] = Tmax in rat at 10 mg/kg, po in 1% methylcellulose; assay type: ADME, organism-based; parameters: dose 10 mg/kg, route oral; details: in vivo; procedure, shortened: as §4

T1 sequence (Q16602 whole entry, one chain of several): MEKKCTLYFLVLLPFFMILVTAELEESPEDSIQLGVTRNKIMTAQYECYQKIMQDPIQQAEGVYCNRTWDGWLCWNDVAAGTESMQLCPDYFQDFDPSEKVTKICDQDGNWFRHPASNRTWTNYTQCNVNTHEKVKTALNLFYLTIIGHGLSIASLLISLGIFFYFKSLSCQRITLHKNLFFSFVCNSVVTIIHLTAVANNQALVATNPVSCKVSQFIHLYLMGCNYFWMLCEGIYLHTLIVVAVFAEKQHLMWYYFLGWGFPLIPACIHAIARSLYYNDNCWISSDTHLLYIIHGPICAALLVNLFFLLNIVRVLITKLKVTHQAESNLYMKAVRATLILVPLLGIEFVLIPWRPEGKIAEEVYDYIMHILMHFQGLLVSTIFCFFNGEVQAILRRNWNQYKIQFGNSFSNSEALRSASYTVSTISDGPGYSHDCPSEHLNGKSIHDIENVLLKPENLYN

| Ki [1] | Papp [2] | solubility at 1 h [3] | Ki [5] | Compound | other results |
| --- | --- | --- | --- | --- | --- |
| 200 nM |  |  |  | O=C(Cc1nnc(-c2cc(-c3ccccc3)cc(N3CCOCC3)c2)o1)N1CCC(n2c(=O)[nH]c3ncccc32)CC1 |  |
| 316 nM |  |  |  | O=C(Cc1nnc(-c2cccc(Cl)c2)o1)N1CCC(n2c(=O)[nH]c3ncccc32)CC1 |  |
| 3.98 nM |  |  |  | O=C(Cc1nnc(-c2cc(Cl)cc(C(F)(F)F)c2)o1)N1CCC(n2c(=O)[nH]c3ncccc32)CC1 | Tmax [6]: 1.5 h; clearance [7]: 33 mL/min/kg; Cmax [8]: 700 nM; LBF (Rattus norvegicus [9]): 40%; half-life [10]: 0.5 h; bioavailability [11]: 20%; AUC (Rattus norvegicus [12]): 6.3 kg·min/L |
| 1000 nM |  |  |  | O=C(Cc1nnc(-c2ccc(Cl)cc2)o1)N1CCC(n2c(=O)[nH]c3ncccc32)CC1 |  |
| 2.51 nM |  |  |  | O=C(Cc1nnc(-c2cc(Cl)cc(-c3ccccc3)c2)o1)N1CCC(n2c(=O)[nH]c3ncccc32)CC1 |  |
| 25.1 nM |  |  |  | O=C(Cc1nnc(-c2cc(F)cc(Cl)c2)o1)N1CCC(n2c(=O)[nH]c3ncccc32)CC1 |  |
| 12.6 nM |  |  |  | O=C(Cc1nnc(-c2cc(Cl)cc(Br)c2)o1)N1CCC(n2c(=O)[nH]c3ncccc32)CC1 |  |
| 501 nM |  |  |  | O=C(Cc1nnc(-c2ccccc2Cl)o1)N1CCC(n2c(=O)[nH]c3ncccc32)CC1 |  |
| 1.58 nM | < 0.3 ×10⁻⁶ cm/s | 390 µg/mL (≈ 732 µM) | 100 nM | Cc1ncc(-c2cc(Cl)cc(-c3nnc(CC(=O)N4CCC(n5c(=O)[nH]c6ncccc65)CC4)o3)c2)n1C | clearance [4]: 52 mL/min/kg |
| 15.8 nM |  |  |  | O=C(Cc1nnc(-c2cc(Cl)cc(Cl)c2)o1)N1CCC(n2c(=O)[nH]c3ncccc32)CC1 |  |
| 25.1 nM |  |  |  | Cc1cc(C)cc(-c2nnc(CC(=O)N3CCC(n4c(=O)[nH]c5ncccc54)CC3)o2)c1 |  |
| 251 nM |  |  |  | O=C(Cc1nnc(-c2ccc(Cl)c(Cl)c2)o1)N1CCC(n2c(=O)[nH]c3ncccc32)CC1 |  |
| 200 nM |  |  |  | O=C(Cc1nnc(-c2ccccc2)o1)N1CCC(n2c(=O)[nH]c3ncccc32)CC1 |  |
| 7.94 nM |  |  |  | COc1cc(Cl)cc(-c2nnc(CC(=O)N3CCC(n4c(=O)[nH]c5ncccc54)CC3)o2)c1 |  |
| 126 nM |  |  |  | O=C(Cc1nnc(-c2cc(F)cc(F)c2)o1)N1CCC(n2c(=O)[nH]c3ncccc32)CC1 |  |
| 2.51 nM | 22 ×10⁻⁶ cm/s | < 1 µg/mL | 126 nM | Cc1ccc(-c2cc(Cl)cc(-c3nnc(CC(=O)N4CCC(n5c(=O)[nH]c6ncccc65)CC4)o3)c2)cn1 |  |

Second part, the molecule before the results:

| Compound | Ki [1] | Papp [2] | solubility at 1 h [3] | Ki [5] | other results |
| --- | --- | --- | --- | --- | --- |
| O=C(Cc1nnc(-c2cc(Cl)cc(C3CCN(CC(F)F)CC3)c2)o1)N1CCC(n2c(=O)[nH]c3ncccc32)CC1 | 3.98 nM | 20 ×10⁻⁶ cm/s | 10 µg/mL (≈ 17.1 µM) | 79.4 nM | clearance [4]: 67 mL/min/kg |
| O=C(Cc1nnc(-c2cc(Cl)ccc2Cl)o1)N1CCC(n2c(=O)[nH]c3ncccc32)CC1 | 126 nM |  |  |  |  |
| O=C(Cc1nnc(-c2c(Cl)cccc2Cl)o1)N1CCC(n2c(=O)[nH]c3ncccc32)CC1 | 794 nM |  |  |  |  |
| O=C(Cc1nnc(-c2cc(Cl)cc(N3CCOCC3)c2)o1)N1CCC(n2c(=O)[nH]c3ncccc32)CC1 | 6.31 nM | 12 ×10⁻⁶ cm/s | 40 µg/mL (≈ 76.3 µM) | 126 nM | clearance [4]: 70 mL/min/kg |
| COc1cc(OC)cc(-c2nnc(CC(=O)N3CCC(n4c(=O)[nH]c5ncccc54)CC3)o2)c1 | 50.1 nM |  |  |  |  |
| O=C(Cc1nnc(-c2cc(C(F)(F)F)cc(C(F)(F)F)c2)o1)N1CCC(n2c(=O)[nH]c3ncccc32)CC1 | 25.1 nM |  |  |  |  |
| CN1CCN(c2cc(Cl)cc(-c3nnc(CC(=O)N4CCC(n5c(=O)[nH]c6ncccc65)CC4)o3)c2)CC1 | 5.01 nM | < 0.3 ×10⁻⁶ cm/s | 210 µg/mL (≈ 391 µM) | 25.1 nM | clearance [4]: 72 mL/min/kg |
| CN1CCC(c2cc(Cl)cc(-c3nnc(CC(=O)N4CCC(n5c(=O)[nH]c6ncccc65)CC4)o3)c2)CC1 | 3.98 nM | 2.2 ×10⁻⁶ cm/s | 531 µg/mL (≈ 991 µM) | 20 nM |  |
| COc1ccc(-c2ccccc2)cc1CC(=O)N1CCC(n2c(=O)[nH]c3ncccc32)CC1 | 2510 nM |  |  |  |  |
| CN(C)CCOc1cc(Cl)cc(-c2nnc(CC(=O)N3CCC(N4CCc5ccccc5NC4=O)CC3)o2)c1 | 12.6 nM | 18.5 ×10⁻⁶ cm/s | 120 µg/mL (≈ 217 µM) | 15.8 nM | clearance [7]: 50 mL/min/kg; AUC (Rattus norvegicus [13]): 2.5 kg·min/L; Cmax [14]: 250 nM; half-life [10]: 1.9 h; clearance [4]: 50 mL/min/kg; bioavailability [15]: 14%; Tmax [16]: 3 h |
| O=C(Cc1nnc(-c2cccc(Cl)c2Cl)o1)N1CCC(n2c(=O)[nH]c3ncccc32)CC1 | 158 nM |  |  |  |  |
| CN(C)CCOc1cc(Cl)cc(-c2nnc(CC(=O)N3CCC(n4c(=O)[nH]c5ncccc54)CC3)o2)c1 | 5.01 nM | 1.2 ×10⁻⁶ cm/s | 330 µg/mL (≈ 627 µM) | 50.1 nM |  |
| Cc1cc(-c2nnc(CC(=O)N3CCC(n4c(=O)[nH]c5ncccc54)CC3)o2)cc(N2CCOCC2)c1 | 6.31 nM |  |  |  |  |
| CCN1CCC(c2cc(Cl)cc(-c3nnc(CC(=O)N4CCC(n5c(=O)[nH]c6ncccc65)CC4)o3)c2)CC1 | 3.16 nM | 0.5 ×10⁻⁶ cm/s | 565 µg/mL (≈ 1030 µM) | 15.8 nM |  |
